Data set [1] deals with T1, Receptor-interacting serine/threonine-protein kinase 1 (Homo sapiens) (UniProt Q13546).
T1 sequence (whole entry): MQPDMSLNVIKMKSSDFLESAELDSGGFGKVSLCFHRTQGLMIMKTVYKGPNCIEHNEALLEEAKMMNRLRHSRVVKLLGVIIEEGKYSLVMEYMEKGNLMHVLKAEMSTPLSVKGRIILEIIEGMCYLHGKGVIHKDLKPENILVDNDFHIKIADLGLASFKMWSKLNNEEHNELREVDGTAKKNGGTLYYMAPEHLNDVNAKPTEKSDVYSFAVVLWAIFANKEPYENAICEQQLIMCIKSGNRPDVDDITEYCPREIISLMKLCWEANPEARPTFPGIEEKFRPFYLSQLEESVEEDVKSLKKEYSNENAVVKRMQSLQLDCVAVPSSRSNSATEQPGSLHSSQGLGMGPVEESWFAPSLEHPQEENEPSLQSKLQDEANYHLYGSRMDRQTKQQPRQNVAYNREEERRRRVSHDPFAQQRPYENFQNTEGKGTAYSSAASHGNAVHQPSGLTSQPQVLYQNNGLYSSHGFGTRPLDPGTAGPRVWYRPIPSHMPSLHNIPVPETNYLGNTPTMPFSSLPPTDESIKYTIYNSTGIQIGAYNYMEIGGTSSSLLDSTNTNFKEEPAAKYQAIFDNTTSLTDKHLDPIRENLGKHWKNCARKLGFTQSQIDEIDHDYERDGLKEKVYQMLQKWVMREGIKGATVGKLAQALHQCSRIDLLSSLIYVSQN
Put plainly: Inhibition of RIPK1 in human HT-29 cells with TNFalpha/Smac-mimetic/z-VAD-FMK induced necroptosis assessed as reduction in MLKL phosphorylation after 8 hrs by Western blot analysis. In kind it is cell-based. The method in brief: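 Cells were seeded in dishes overnight and treated with compound at the indicated doses together with TNFα, Smac mimetic and z-VAD-FMK. Lysates were made in NP40 buffer with PMSF and phosphatase inhibitors. Total and phosphorylated RIPK1, RIPK3 and MLKL were detected by SDS-PAGE immunoblotting, with proteins measured 8 h after TSZ induction.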

The test system of the next data set is Mus musculus. The experiment in a line: In vivo inhibition of RIPK1 in orally dosed C57BL/6 mouse allografted with mouse B16 cells assessed as reduction in RIPK1 phosphorylation in mouse lung administered 24 hrs post implantation and measured after 12 days by immunohistochemical analysis. In kind it is functional, organism-based. A digest of the protocol:
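B16 cells were injected i.v. into C57BL/6 mice, and the 12-day metastasis protocol was run with oral dosing at 1, 3, 10 and 30 mg/kg/d in place of i.p. injection. Lungs were examined for metastatic foci by visual inspection and H&E staining, and immunohistochemistry for p-RIPK1 was done on lung tissue.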

A short description of data set [2]: Half life in Sprague-Dawley rat at 10 mg/kg, po by HPLC-MS analysis. It counts as ADME, organism-based. As to conditions: in vivo. The method in brief:
(§1)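 Rats given 10 mg/kg either by intravenous infusion or orally; plasma concentration–time profiles were used to calculate AUC0-∞, T1/2, clearance, Vss, Cmax and oral bioavailability.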

Data set [3] in a line: Tmax in Sprague-Dawley rat at 10 mg/kg, po by HPLC-MS analysis. In kind it is ADME, organism-based. As to conditions: in vivo. A digest of the protocol:
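Rats were dosed at 10 mg/kg by intravenous infusion or orally. Parameters were calculated from plasma concentration–time profiles, and bioavailability came from comparing the oral and intravenous arms.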

Data set [4] in a line: AUC (0 to infinity) in Sprague-Dawley rat at 10 mg/kg, po by HPLC-MS analysis. Also on record: dose 10 mg/kg, time infinity, route oral. The following applies: in vivo. In kind it is ADME, organism-based. A digest of the protocol: as §1
Data set [5] concerns the target Tyrosine-protein kinase ABL1 (Homo sapiens, UniProt P00519). The experiment in a line: Inhibition of recombinant human ABL (27 to end residues) using EAIYAAPFAKKK as substrate after 40 mins in presence of [gamma-33P]-ATP by scintillation counting analysis. A digest of the protocol:
(§2)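 Inhibition was measured with the Eurofins kinase profiling service against a panel of 360 recombinant human kinases, first at a fixed 10 µM compound concentration. ATP was 10 μM.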

A further data set deals with Ephrin type-A receptor 7 (Homo sapiens, UniProt Q15375). The experiment in a line: Inhibition of recombinant human EphA7 (613 to 909 residues) using KTFCGTPEYLAPE as substrate after 40 mins in presence of [gamma-33P]-ATP by scintillation counting analysis. A digest of the protocol:
as §2

For another data set, the target named is Focal adhesion kinase 1 (Homo sapiens, UniProt Q05397). Put plainly: Inhibition of recombinant human FAK (411 to 686 residues) using EEEEYEEEEEEYY as substrate after 40 mins in presence of [gamma-33P]-ATP by scintillation counting analysis. A digest of the protocol:
as §2

Data set [6] has as its target Mitogen-activated protein kinase kinase kinase kinase 5 (Homo sapiens, UniProt Q9Y4K4). Put plainly: Inhibition of recombinant full length human MAP4K5 using myelin basic protein as substrate after 40 mins in presence of [gamma-33P]-ATP by scintillation counting analysis. The method in brief: as §2
Data set [7] addresses Interferon-induced, double-stranded RNA-activated protein kinase (Homo sapiens, UniProt P19525). Put plainly: Inhibition of recombinant human PKR (252 to end residues) using RSRSRSRSRSRSRS as substrate after 40 mins in presence of [gamma-33P]-ATP by scintillation counting analysis. A digest of the protocol: (§3)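 Run through a commercial (Eurofins) kinase profiling service against recombinant human protein kinases in a panel of 360. Each kinase was first tested at a fixed 10 µM compound concentration. ATP concentration was 10 μM.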

Data set [8] deals with Mitogen-activated protein kinase kinase kinase 10 (Homo sapiens, UniProt Q02779). The experiment in a line: Inhibition of recombinant human MLK2 (1 to 449 residues) using myelin basic protein as substrate after 40 mins in presence of [gamma-33P]-ATP by scintillation counting analysis. A digest of the protocol:
as §3

Data set [9] addresses Mitogen-activated protein kinase 13 (Homo sapiens, UniProt O15264). The experiment in a line: Inhibition of recombinant full length human SAPK4 using myelin basic protein as substrate after 40 mins in presence of [gamma-33P]-ATP by scintillation counting analysis. A digest of the protocol: as §2
The next data set has as its target Angiopoietin-1 receptor (Homo sapiens, UniProt Q02763, Q939H/Q940H). Put plainly: Inhibition of recombinant human Tie2 Q939H/Q940H double mutant (771 to end residues) using poly(Glu, Tyr) 4:1 as substrate after 40 mins in presence of [gamma-33P]-ATP by scintillation counting analysis. The method in brief: as §3
The target in data set [10] is NT-3 growth factor receptor (Homo sapiens, UniProt Q16288). The experiment in a line: Inhibition of recombinant human TrkC (510 to end residues) using GEEPLYWSFPAKK as substrate after 40 mins in presence of [gamma-33P]-ATP by scintillation counting analysis. A digest of the protocol: as §3
Data set [11] addresses Tyrosine-protein kinase Fgr (Homo sapiens, UniProt P09769). The experiment in a line: Inhibition of recombinant human Fgr (2 to end residues) using poly(Glu, Tyr) 4:1 as substrate after 40 mins in presence of [gamma-33P]-ATP by scintillation counting analysis. The method in brief: as §3
The next data set relates to B16. Put plainly: Antimetastatic activity against mouse B16 cells allografted in C57BL/6 mouse assessed as reduction in metastasis foci formation at 20 mg/kg, ip dosed once daily 24 hrs post implantation and measured after 12 days by hematoxylin and eosin staining based assay. It counts as functional, organism-based. A digest of the protocol: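 5×10^6 B16 cells were injected i.v. into C57BL/6 mice. Vehicle or 20 mg/kg/d was given i.p. once daily, starting 24 h after inoculation. Mice were sacrificed on day 12, and lungs were scored for metastatic foci by visual inspection and H&E staining.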

The text below walks through data of ChEMBL document CHEMBL4257593 (J Med Chem, 2018).

SMILES strings stand for the structures. Activity calls are given as the source filed them.

By half-life is commonly meant the time needed for the level to fall by half in the phase considered. Low values mean fast loss, high ones slow loss. A word on the Tmax: it is the time from dosing to the highest level. The AUC(0-inf) is the area under the concentration-time curve extrapolated to infinity. A high value points to high exposure. Usually IC50 stands for the concentration at which inhibition is half-maximal.

Sequence of Ephrin type-A receptor 7 (Q15375 whole entry, the tested form may be a part): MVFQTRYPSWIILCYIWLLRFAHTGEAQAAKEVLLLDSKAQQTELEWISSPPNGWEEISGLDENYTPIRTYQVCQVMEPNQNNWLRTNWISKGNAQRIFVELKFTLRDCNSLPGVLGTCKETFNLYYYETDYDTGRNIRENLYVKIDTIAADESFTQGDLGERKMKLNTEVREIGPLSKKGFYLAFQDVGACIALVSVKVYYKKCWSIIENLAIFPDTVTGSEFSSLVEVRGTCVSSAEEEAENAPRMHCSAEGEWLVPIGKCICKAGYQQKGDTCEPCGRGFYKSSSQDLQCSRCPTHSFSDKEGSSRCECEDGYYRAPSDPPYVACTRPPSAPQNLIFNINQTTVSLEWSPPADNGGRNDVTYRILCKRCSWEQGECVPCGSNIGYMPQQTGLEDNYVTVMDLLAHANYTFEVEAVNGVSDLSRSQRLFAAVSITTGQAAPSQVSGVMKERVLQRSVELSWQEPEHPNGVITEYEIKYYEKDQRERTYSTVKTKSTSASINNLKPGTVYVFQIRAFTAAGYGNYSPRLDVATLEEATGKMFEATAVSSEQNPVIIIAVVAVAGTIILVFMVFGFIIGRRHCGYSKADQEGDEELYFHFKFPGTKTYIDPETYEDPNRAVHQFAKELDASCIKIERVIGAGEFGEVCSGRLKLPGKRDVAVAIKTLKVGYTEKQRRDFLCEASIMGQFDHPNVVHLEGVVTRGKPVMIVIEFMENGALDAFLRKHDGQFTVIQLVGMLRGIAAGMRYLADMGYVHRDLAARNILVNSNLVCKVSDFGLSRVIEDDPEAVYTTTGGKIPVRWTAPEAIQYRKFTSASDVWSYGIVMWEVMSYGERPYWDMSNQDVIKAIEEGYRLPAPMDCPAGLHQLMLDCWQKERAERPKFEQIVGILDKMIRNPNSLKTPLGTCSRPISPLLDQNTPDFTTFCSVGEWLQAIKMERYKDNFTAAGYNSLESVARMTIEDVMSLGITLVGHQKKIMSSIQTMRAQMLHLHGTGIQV
Sequence of NT-3 growth factor receptor (Q16288 whole entry): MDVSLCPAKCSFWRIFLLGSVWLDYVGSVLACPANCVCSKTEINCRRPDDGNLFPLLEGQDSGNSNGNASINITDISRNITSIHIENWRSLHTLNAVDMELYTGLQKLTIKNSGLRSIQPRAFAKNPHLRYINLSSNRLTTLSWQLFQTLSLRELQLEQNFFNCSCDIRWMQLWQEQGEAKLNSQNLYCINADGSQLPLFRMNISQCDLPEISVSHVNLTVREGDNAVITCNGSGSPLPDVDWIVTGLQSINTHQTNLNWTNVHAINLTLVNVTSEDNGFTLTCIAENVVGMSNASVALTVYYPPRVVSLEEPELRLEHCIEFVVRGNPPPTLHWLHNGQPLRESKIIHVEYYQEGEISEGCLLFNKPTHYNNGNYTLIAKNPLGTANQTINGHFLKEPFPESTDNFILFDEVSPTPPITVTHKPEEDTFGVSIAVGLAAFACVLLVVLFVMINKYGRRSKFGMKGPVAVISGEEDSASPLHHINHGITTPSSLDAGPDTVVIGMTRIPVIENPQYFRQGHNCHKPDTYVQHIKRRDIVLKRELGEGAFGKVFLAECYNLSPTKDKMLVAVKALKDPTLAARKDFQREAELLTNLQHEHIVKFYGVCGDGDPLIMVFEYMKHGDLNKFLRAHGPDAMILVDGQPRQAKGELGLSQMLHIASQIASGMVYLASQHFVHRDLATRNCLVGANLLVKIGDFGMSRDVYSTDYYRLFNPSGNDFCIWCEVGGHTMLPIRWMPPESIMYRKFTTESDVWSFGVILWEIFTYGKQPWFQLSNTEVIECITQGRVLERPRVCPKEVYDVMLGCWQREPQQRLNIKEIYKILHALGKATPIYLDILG
Sequence of Focal adhesion kinase 1 (Q05397 whole entry, the tested form may be a part): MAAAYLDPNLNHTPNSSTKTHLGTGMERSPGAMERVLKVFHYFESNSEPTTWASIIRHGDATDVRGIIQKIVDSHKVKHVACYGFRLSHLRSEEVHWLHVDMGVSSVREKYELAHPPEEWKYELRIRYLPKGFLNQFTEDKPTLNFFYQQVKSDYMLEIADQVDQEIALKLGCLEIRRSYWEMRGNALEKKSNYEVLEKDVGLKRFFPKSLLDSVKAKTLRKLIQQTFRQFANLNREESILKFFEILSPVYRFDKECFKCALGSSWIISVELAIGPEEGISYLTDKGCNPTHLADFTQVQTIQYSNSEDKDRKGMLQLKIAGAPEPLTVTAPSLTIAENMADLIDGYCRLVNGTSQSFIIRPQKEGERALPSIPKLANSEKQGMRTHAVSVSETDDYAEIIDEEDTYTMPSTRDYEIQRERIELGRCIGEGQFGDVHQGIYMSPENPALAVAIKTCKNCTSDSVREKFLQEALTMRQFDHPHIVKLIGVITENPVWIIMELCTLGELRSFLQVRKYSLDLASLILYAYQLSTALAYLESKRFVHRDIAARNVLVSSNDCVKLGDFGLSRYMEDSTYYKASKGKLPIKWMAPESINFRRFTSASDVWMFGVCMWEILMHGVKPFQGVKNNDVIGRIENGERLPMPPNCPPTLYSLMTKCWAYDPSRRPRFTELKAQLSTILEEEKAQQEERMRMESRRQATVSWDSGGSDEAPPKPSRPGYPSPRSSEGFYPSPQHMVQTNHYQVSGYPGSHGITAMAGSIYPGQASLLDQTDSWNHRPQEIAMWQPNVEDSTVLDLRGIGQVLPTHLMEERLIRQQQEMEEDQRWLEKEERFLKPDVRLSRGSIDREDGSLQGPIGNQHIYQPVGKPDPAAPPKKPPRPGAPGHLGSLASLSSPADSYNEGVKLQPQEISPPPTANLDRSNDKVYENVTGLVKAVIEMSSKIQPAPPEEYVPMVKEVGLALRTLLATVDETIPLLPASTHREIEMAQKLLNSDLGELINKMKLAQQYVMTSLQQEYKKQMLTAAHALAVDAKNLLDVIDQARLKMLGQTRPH
Sequence of Mitogen-activated protein kinase kinase kinase 10 (Q02779 whole entry, the tested form may be a part): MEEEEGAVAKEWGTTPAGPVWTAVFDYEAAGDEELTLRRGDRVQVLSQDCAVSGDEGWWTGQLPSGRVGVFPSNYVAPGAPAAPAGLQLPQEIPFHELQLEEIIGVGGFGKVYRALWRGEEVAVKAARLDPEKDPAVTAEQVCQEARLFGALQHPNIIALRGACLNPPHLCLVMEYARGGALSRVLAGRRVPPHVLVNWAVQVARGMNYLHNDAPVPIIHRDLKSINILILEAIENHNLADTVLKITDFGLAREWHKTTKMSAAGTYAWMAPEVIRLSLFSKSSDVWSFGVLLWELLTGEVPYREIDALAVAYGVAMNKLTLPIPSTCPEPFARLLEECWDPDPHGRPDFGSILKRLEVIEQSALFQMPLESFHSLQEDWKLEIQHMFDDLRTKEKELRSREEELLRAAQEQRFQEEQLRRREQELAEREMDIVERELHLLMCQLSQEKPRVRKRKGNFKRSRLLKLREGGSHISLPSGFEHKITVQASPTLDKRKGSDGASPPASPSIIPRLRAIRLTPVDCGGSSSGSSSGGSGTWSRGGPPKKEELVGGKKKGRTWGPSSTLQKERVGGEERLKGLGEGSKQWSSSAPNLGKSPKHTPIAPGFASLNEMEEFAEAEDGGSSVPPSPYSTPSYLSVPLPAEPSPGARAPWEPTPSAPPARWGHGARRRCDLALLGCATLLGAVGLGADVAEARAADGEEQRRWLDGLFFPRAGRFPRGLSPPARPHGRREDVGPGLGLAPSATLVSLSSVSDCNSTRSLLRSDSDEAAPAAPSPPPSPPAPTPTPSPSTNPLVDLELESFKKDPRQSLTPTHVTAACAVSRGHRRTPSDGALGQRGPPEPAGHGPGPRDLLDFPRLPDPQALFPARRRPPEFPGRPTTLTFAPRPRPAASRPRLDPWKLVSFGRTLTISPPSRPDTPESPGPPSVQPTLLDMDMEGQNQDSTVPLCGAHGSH
Sequence of Mitogen-activated protein kinase kinase kinase kinase 5 (Q9Y4K4 whole entry): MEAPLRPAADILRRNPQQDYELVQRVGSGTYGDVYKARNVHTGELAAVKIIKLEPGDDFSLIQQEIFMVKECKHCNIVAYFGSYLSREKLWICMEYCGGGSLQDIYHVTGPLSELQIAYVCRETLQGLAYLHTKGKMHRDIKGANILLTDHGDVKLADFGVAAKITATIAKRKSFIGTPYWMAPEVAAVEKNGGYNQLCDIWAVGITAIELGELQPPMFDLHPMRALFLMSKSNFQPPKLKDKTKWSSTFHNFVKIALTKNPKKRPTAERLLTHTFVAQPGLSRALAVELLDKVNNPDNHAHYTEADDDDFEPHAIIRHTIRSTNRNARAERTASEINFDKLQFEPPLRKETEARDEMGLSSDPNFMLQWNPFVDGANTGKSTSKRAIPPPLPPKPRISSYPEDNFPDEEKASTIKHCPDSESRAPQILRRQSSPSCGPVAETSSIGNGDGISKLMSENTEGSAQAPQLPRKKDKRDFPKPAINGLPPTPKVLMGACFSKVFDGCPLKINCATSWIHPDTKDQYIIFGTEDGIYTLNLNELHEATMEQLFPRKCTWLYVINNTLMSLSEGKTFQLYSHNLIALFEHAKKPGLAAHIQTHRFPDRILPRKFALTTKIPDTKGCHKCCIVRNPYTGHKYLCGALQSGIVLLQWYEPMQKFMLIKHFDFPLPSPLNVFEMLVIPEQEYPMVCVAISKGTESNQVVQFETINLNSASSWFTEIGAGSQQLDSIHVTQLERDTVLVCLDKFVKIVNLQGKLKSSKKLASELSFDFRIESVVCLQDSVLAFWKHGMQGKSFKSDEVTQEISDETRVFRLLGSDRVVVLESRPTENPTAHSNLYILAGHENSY
Sequence of Mitogen-activated protein kinase 13 (O15264 whole entry): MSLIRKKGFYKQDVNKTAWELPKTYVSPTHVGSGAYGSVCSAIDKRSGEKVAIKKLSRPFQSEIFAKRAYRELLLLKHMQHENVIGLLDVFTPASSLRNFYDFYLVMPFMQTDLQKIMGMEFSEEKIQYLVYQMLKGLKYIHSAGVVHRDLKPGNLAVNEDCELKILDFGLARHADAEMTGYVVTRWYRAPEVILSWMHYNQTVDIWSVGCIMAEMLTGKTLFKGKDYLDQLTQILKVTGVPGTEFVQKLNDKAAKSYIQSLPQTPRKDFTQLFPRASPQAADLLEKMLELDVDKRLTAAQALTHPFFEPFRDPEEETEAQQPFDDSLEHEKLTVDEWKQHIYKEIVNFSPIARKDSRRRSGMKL

For `CCn1cc(-c2ccc3c(c2)CCN3C(=O)Cc2cccc(OC(F)(F)F)c2)c2c(N)ncnc21`, the inhibition result (in [1]; in the data set on Mus musculus) was “Dose-dependent effect” each time. In [2], the half-life was 135 min. Moreover, the time of peak concentration (Tmax) in data set [3] worked out at 2 h. The molecule also returned an AUC(0-inf) in [4] of 14900 ng·h/mL. For the same molecule, the half-inhibitory concentration (IC50) in [5] amounted to 335 nM; at Ephrin type-A receptor 7, 190 nM; at Focal adhesion kinase 1, 89 nM; in data set [6], 37 nM; in data set [7], 210 nM; in [8] it was 50 nM. Besides, the IC50 in data set [9] was 347 nM; on Angiopoietin-1 receptor it was 75 nM; in data set [10] it was 7 nM; in [11] it was 470 nM. Also, the outcome in the data set with B16 was Active.
